Bioassay records: PubChem, several laboratories
MC4R antag cAMP: antagonists of human melanocortin 4 receptor (MC4R); actives 0.48% (n = 360,000); MC4R-expressing cells, MTII-stimulated cAMP, LANCE TR-FRET; inhibition, % at 6.5 µM; P32245;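 active = inhibition above its plate's cutoff, the mean of tested wells on that plate plus 3 SD, cut at about 29% in these data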
Target sequence (P32245 whole entry, looked up): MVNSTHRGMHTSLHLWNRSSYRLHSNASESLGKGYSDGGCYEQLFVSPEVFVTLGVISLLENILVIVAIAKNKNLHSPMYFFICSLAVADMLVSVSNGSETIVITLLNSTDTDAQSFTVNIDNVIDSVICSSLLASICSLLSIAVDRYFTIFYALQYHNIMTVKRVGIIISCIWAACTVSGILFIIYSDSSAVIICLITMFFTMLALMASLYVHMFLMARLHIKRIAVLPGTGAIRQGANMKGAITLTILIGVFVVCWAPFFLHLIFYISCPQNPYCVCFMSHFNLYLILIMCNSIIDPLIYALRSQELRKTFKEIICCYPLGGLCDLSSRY
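Test system: U2OS cells stably expressing human melanocortin 4 receptor (MC4R); also added: Melanotan II challenge; compound: 6.5 µM single dose; timing: 30-min compound preincubation, 1-h Melanotan II challenge, 1-h detection, room temperature; signal: Eu-cAMP/anti-cAMP TR-FRET, emission 671 nm; repeats: one well per compound, no replicates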
Exocytosis inh: blocks lytic granule exocytosis; TALL-104 LAMP-1 surface exposure, flow cytometry; cells stimulated with thapsigargin and PMA; inhibition, % at 10 µM; actives 0.66% (n = 360,000); AID 651702;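 active = inhibition above about 55%, limit read from the data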
T cell modulator: modulates CD8 T cell binding to vesicles; response (vesicle binding), % at 7 µM; actives 0.068% (n = 330,000); 2C CD8+ T cell-vesicle binding, flow cytometry; stronger effect = lower value; AID 2052;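 active = response, share of CD8 T cells binding vesicles, and their 90th percentile fluorescence all below set limits, cut at about 80% in these data, passing the limit was not always enough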;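 also: values below 100% mean blocked vesicle binding to the CD8+ T cells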
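Benchmarks: naked versus QL9-loaded vesicles / Assay system: purified 2C TCR transgenic mouse naive CD8+ T cells / Technique: high-throughput flow cytometry with anti-B7-1 and anti-CD8 staining / Timing: Cell–vesicle co-incubation 1.5 h at 37 °C, staining 20 min on ice / Read-out: percent CD8+ FL2 mean versus row control / Probe or stimulus: QL9-loaded Drosophila micro-vesicles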
MC4R ag barr: human MC4R agonism via beta-arrestin | AID 540308 | actives 0.98% (n = 360,000) | activation, % at 8.9 µM | U2OS MC4R beta-arrestin complementation, luminescence; percent of melanotan II response, DMSO zero | P32245;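 active = activation above a per-plate cutoff, the mean activation of sample wells on that plate plus 3 SD, cut at about 8% in these data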
EP2 modulator: modulates human prostaglandin E2 receptor EP2 signaling; induction, % at 25 µM; EP2-expressing cells, cAMP HTRF FRET, PGE2 co-stimulation; actives 0.83% (n = 260,000); P43116;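 active = compounds whose cAMP rise, as percent of the full-agonist control response, exceeds 60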;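 also: rat C6 glioma line stably carrying human EP2 under a CMV promoter; the protocol text gives 20 µM as final concentration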
Target sequence (P43116 whole entry, looked up): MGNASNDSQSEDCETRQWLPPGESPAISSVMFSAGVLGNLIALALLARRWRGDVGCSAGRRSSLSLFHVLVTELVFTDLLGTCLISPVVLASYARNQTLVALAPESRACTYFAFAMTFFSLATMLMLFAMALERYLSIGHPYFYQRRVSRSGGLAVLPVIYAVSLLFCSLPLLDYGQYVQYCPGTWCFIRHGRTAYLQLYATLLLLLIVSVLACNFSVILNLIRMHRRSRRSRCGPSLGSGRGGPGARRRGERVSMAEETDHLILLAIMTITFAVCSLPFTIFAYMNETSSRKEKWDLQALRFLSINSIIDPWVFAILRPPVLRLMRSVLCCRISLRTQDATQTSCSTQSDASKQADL
EP2 antag: inhibitors of human EP2 prostaglandin E2 receptor. P43116. C6 glioma cells expressing human EP2, cAMP TR-FRET; cells stimulated with saturating PGE2. inhibition, % at 25 µM. actives 0.52% (n = 260,000). AID 1422;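 active = percent inhibition above 40 after rounding to a whole number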;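 also: rat C6 glioma host cells with rolipram phosphodiesterase inhibitor present; the protocol text gives 20 µM as final concentration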
U2OS cAMP counter: U2OS forskolin cAMP inhibition counter-screen | shares compounds with MC4R antag cAMP | parental U2OS, LANCE TR-FRET | inhibition, % at 6.5 µM | actives 26% (n = 1,600) | AID 602193;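 active = mean inhibition over triplicates above the low-control well mean plus 3 SD, set per campaign, cut at about 13% in these data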;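 also: signal is single emission at 671 nm which falls as cellular cAMP rises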
MC4R antag conf: human MC4R cAMP antagonism confirmation. shares compounds with MC4R antag cAMP. inhibition, % at 6.5 µM. AID 602195. MC4R-expressing cells, MTII-stimulated cAMP, TR-FRET. actives 27% (n = 1,600); in the data active = inhibition above about 29%
Numbers stand for hits; 0 = inactive; - = not tested or not shown. Rows were chosen to be rich in hits. Some 2.6% of all compounds tested hit in one or more screens of this group.

SMILES	MC4R antag cAMP	Exocytosis inh	T cell modulator	MC4R ag barr	EP2 modulator	EP2 antag	U2OS cAMP counter	MC4R antag conf
Cc1ccc2nc(NC3=NC(CC(=O)O)C(=O)N3)nc(C)c2c1 (stereo not drawn)	-	-	0	-	0	0	-	-
O=C(O)c1cnn(-c2nc(-c3cccc([N+](=O)[O-])c3)cs2)c1C(F)(F)F	33	0	0	0	-	-	0	0
COc1cc(N2C(=O)C=CC2=O)ccc1N1C(=O)C=CC1=O	103	82	-	0	-	-	62	79
Cc1cc(-c2ccc(Br)s2)nc(-n2cccc2)n1	41	0	-	0	0	0	0	0
O=C(/C=C/c1ccc(-c2ccccc2[N+](=O)[O-])o1)c1ccccc1	30	0	0	0	0	0	0	0
COC(=O)[C@H](CCSC)NC(=O)Cn1cc(C)c(=O)[nH]c1=O	0	0	-	0	-	-	-	-
Clc1ccc(Nc2cc(-c3ccccc3)nc3ncnn23)cc1	0	0	0	0	0	0	-	-
O=C(COc1ccc2ccccc2c1)N1CCN(C(=O)c2ccc([N+](=O)[O-])cc2)CC1	31.8	0	0	0	0	0	0	0
O=C(O)C12CC3CC(C1)CC(n1ncc(NCc4ccccc4)c(Cl)c1=O)(C3)C2	32	0	0	0	0	0	0	0
CC(C)CN1C(=O)c2ccc(C(=O)NCc3ccc4c(c3)OCO4)cc2C1=O	0	0	0	0	0	0	-	-
Cc1cc(NC(=O)CCC(=O)N(c2ccccc2F)C(C(=O)NC2CCCC2)c2ccccc2)no1 (stereo not drawn)	0	0	0	0	-	-	-	-
CCn1cc(C(=O)O)c(=O)c2cnc(N3CCN(C(=S)Nc4ccccc4)CC3)nc21	31	0	0	0	0	0	0	0
CC(NS(=O)(=O)c1ccc(Cl)cc1)C(=O)OCC(=O)Nc1ccc(N(C)C)cc1 (stereo not drawn)	0	0	-	0	-	-	-	-
CC/C(O)=C1\C(=O)CC(c2ccccc2)CC1=NC(C)C (stereo not drawn)	0	0	0	0	0	0	-	-
CCCCc1c(-c2cccc(F)c2)ncn1CCc1ccccc1OC	-	0	-	-	-	-	-	-
Cc1cccc(CN2C(=O)/C(=C\c3ccc(C(=O)NCCCN4CCN(C)CC4)cc3)Oc3ccccc32)c1	0	0	0	0	-	-	-	-
CCOC(=O)Cc1csc(NS(=O)(=O)c2ccc(NC(C)=O)cc2)n1	0	0	0	0	0	0	-	-
CC(C)CC(NC(=O)C1CCCCC1)C(=O)NCc1ccccn1 (stereo not drawn)	0	0	0	0	0	0	-	-
O=C(OC1CCOC1=O)C1CCN(S(=O)(=O)c2ccccc2)CC1 (stereo not drawn)	35	0	0	0	-	-	18	43
OCCN1CCN(c2cc(-c3ccccc3)c3ccccc3n2)CC1	40.8	0	0	0	0	0	0	0
Cc1ccc(NC(=O)CN(C)C(=O)CN2C(=O)NC(C)(c3ccccc3)C2=O)cc1 (stereo not drawn)	0	0	0	0	0	0	-	-
COCCn1c(=N)c(C(=O)NCc2ccccc2)cc2c(=O)n3cc(C)ccc3nc21	-	-	-	-	0	0	-	-
COC(=O)C1CCN(C(=O)COC(=O)CNC(=O)c2ccc(Cl)cc2Cl)CC1	34.4	0	0	0	-	-	14.1	0
Brc1ccc(-c2nnc3sc(CNC4CCCC4)cn23)cc1	32	0	0	0	0	0	17	33
CCc1nnc(NC(=O)CSc2nc3sc(C)c(C)c3c(=O)n2-c2ccccc2)s1	-	-	-	-	0	0	-	-
SMILES	MC4R antag cAMP	Exocytosis inh	T cell modulator	MC4R ag barr	EP2 modulator	EP2 antag	U2OS cAMP counter	MC4R antag conf
O=C(COc1ccccc1)NNC(=O)c1cc2ccccc2oc1=O	0	0	0	0	0	0	-	-
Cc1ccccc1-n1nc2c(c1NC(=O)C1CC1)CS(=O)(=O)C2	0	0	-	0	-	-	-	-
CC(=O)Nc1sc(C)c(C)c1C(=O)OCC(=O)NCc1ccccc1	0	0	-	0	-	-	-	-
CCN(C(=O)COC(=O)c1ccc(S(=O)(=O)N2CCCc3ccccc32)cc1)C1CCS(=O)(=O)C1 (stereo not drawn)	30	0	0	0	0	0	0	0
Cc1cc(C)n(-c2nnc(NC34CC5CC(CC(C5)C3)C4)nn2)n1	29	0	0	0	0	0	0	0
COc1ccc(-c2[nH]c(-c3ccccc3)nc2SCC(=O)NCc2ccco2)cc1OC	0	0	0	0	0	0	-	-
NS(=O)(=O)c1c(Sc2ccccc2C(=O)O)ccc2ccccc12	37	0	0	0	-	-	17	38
c1ccc2c3c(c(CN4CCCC4)cc2c1)COC3	30.2	0	0	0	0	0	0	0
COc1cccc(C(C(=O)NC(C)(C)C)N(Cc2ccc(F)cc2)C(=O)CCC(=O)Nc2cc(C)on2)c1OC (stereo not drawn)	29.7	0	0	0	-	-	0	0
C=CCSc1nc2c(N)ncnc2n1C1OC(CO)C(O)C1O (stereo not drawn)	31	0	-	0	-	-	0	0
O=C(COC(=O)c1nc(Cl)c(Cl)c(Cl)c1Cl)c1ccc[nH]1	38.7	0	0	0	-	-	0	37.5
CC(=O)OC[C@H]1O[C@H](C/C=N/O[C@@H](C)c2cn([C@H](CO)Cc3ccccc3)nn2)C=C[C@@H]1OC(C)=O	-	-	0	-	0	-	-	-
C=CCn1c(SCC(=O)NCCCC)nc2scc(-c3ccco3)c2c1=O	0	0	0	0	0	0	-	-
COc1ccc(C(=O)Nc2c(F)c(F)c(F)c(F)c2F)cc1OC	-	0	-	-	-	-	-	-
O=C(NCc1cccnc1)C(=O)Nc1nc2ccccc2s1	29.6	0	0	0	0	0	0	0
CCCC(=O)OCC(=O)Nc1ccccc1Sc1ccccc1	0	0	0	0	0	0	-	-
CC1(C)Cc2c(c(N3CCOCC3)nc3sc4c(NCC5CCCO5)nnnc4c23)CS1 (stereo not drawn)	31	0	0	0	0	0	0	0
COc1ccccc1-c1cc2nc(-c3ccccc3)cc(N3CCN(C(=O)c4ccoc4)CC3)n2n1	30	0	-	0	-	-	0	0
CC(C(=O)c1ccccc1)[n+]1cccc(C(N)=O)c1 (stereo not drawn)	33.0	0	0	0	0	0	0	0
C[C@@H](NC(=O)c1nc[nH]c1C(=O)N[C@@H](Cc1ccccc1)C(=O)OC(C)(C)C)c1ccccc1	0	0	0	0	0	0	-	-
CSc1nccc(N/N=C/c2ccccc2)n1	0	0	0	0	-	-	-	-
c1ccc(-c2nc3c([nH]2)CCc2nonc2-3)cc1	29.2	0	0	0	0	0	0	0
CC(C)(C)NC(=O)N1CCn2cccc2C1c1ccccc1F (stereo not drawn)	30	0	0	0	0	0	0	0
O=C(/C=C/c1cccnc1)c1ccc(NC(=O)c2cccc(Br)c2)cc1	0	0	0	0	0	0	-	-
S=c1[nH]nc(C(c2ccccc2)C2CCCCC2)o1 (stereo not drawn)	30	0	0	0	0	0	0	0
